Bioassay records: PubChem BioAssay, Broad Institute
An excerpt weighted towards active compounds, which were near 1.4% of everything screened.
PDI turbidity: inhibitors of human PDI, primary screen, biochemical, turbidity, single point, plate reader | 0.052% of 350,000 active | AID 588391, 2011 | Protein disulfide-isomerase (Homo sapiens), P07237 | PDI insulin aggregation turbidity, A650, 90 min | inhibition, % at 10 µM;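 active = mean inhibition across replicates of 30% or more, whatever share of single replicates reach that level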
Target sequence (P07237 whole entry, looked up): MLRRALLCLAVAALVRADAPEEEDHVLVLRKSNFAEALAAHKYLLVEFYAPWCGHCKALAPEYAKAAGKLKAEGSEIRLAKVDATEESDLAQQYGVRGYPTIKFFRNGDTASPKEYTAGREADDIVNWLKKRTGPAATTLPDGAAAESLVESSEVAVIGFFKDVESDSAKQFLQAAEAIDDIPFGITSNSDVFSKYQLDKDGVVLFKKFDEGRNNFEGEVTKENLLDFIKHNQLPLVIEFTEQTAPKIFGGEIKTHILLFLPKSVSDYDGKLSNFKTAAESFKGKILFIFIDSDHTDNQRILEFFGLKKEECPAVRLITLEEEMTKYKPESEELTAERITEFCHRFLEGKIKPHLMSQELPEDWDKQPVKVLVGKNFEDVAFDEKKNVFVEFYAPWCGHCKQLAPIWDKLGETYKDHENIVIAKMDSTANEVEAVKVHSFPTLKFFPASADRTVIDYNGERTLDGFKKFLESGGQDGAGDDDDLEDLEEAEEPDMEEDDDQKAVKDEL
ERp5 inh: inhibitors of ERp5-driven insulin aggregation, primary screen, biochemical, turbidity, absorbance 650 nm, single point; inhibition, % at 9.99 µM; AID 651711, 2012; 90 min; Protein disulfide-isomerase A6 (Homo sapiens), Q15084; 0.05% of 350,000 active;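 active = mean replicate inhibition above about 25%, with every replicate also reaching it, limit read from the data, passing the limit was not always enough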
INS-1E GSIS act: GLuc luminescence reporter in INS-1E cells, primary screen for activators of glucose-dependent secretion of insulin; activation, % at 16.6 µM; 0.61% of 370,000 active; AID 743287, 2014; INS-1E GLuc reporter insulin secretion, 2-3 h;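 active = lowest replicate activation of at least 40%, so every replicate reaches that level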;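 also: 0% = median of neutral control wells and 100% = median of IBMX positive control wells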
FN deposition inh: inhibitors of fibronectin matrix deposition, primary screen, AH1F cells, Alexa488-fibronectin fluorescence, plate reader. AID 743247, 2014. inhibition, % at 12.6 µM. AH1F fibroblasts, overnight. 0.086% of 350,000 active;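 active = mean inhibition across replicates of 30% or more, regardless of how many single replicates reach that level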;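 also: positive control wells lacked labelled fibronectin entirely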
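material = AH1F fibroblast monolayer depositing Alexa488-labelled fibronectin into matrix | amount = 10000 AH1F cells/well | buffer or medium = DMEM plus 2% serum, read in PBS | incubation = 1 h cell adhesion before compound, then overnight fibronectin incubation | detection = fluorescence at 485 nm excitation, 525 nm emission | evaluation = percent inhibition as loss of matrix-bound fibronectin fluorescence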
HIV Env fusion: inhibitors of HIV-1 Env-driven cell-cell fusion, primary screen, HeLa-JRFL effector, CEM21 target cells, luciferase; inhibition, % at 12.3 µM; 1.1% of 360,000 active;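 active = mean replicate inhibition score of at least 50 and every replicate individually at or above 50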;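 also: 0% = plate neutral controls and 100% = maraviroc near 300 nM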
* hit, by the source's call; . = not tested or not shown; [ ] = dose if it differs, or a comment.

SMILES | PDI turbidity | ERp5 inh | INS-1E GSIS act | FN deposition inh | HIV Env fusion
C[C@H]1CN([C@@H](C)CO)C(=O)c2ccccc2-c2ccccc2CO[C@H]1CN(C)Cc1ccc(F)cc1 | . | -4 | -19 | 10 | 73*[16.7 µM]
C[C@H](CO)N1C[C@H](C)[C@@H](CN(C)C(=O)Nc2ccc(C(F)(F)F)cc2)Oc2ccc(NC(=O)CCCCCC(=O)Nc3ccccc3N)cc2CC1=O | . | . | -11 | . | 4[16.7 µM]
O=C(C[C@H]1C[C@@H]2c3cc(NC(=O)C4CCC4)ccc3O[C@@H]2[C@@H](CO)O1)NCc1cccnc1 | . | -5 | 1 | 0 | 7[16.7 µM]
CCOc1cc(C(=O)N(C)CC(=O)Nc2cccc3ccccc23)ccc1OC | 11 | 9 | 57* | -4 | .
C[C@@H]1CN([C@@H](C)CO)C(=O)Cc2cc(NC(=O)Cc3cn(C)c4ccccc34)ccc2O[C@@H]1CN(C)S(=O)(=O)c1cccs1 | . | -8 | -1 | -23 | -31[16.7 µM]
CNC(=O)C[C@@H]1CC[C@@H]2[C@@H](COc3ccc(NC(=O)Nc4cc(C)cc(C)c4)cc3C(=O)N2C)O1 | . | . | 4 | -11 | 2[16.7 µM]
CC(=O)N(C)C[C@@H]1Oc2ncc(C#Cc3cccc(F)c3)cc2C(=O)N([C@H](C)CO)C[C@@H]1C | . | 5 | 17 | -10 | 11[16.7 µM]
Cc1ccc(S(=O)(=O)c2c(N)n(CCCO)c3nc4ccccc4nc23)cc1 | -1 | . | . | . | .
O=C(NC1CCCCC1)c1n[nH]c2c1CCCCC2 | 2 | -2 | -15 | 2 | 69*
C[C@H](NC(=O)C[C@H]1C[C@H]2c3cc(N(C)C)ccc3O[C@H]2[C@@H](CO)O1)c1ccccc1 | . | 7 | 2 | . | 27[16.7 µM]
CC(C)C(C)NC(=O)CSc1ccc(S(=O)(=O)N2CCOCC2)cn1 (stereo not given) | 2 | 1 | -8 | 4 | -45
O=C(N[C@@H]1CC[C@H](CCn2cc(-c3ccccn3)nn2)O[C@H]1CO)c1cccnc1 | . | 1 | 17 | . | 2[16.7 µM]
CN(C)CC(=O)N[C@H]1CC[C@H](CCNC(=O)C2CC2)O[C@@H]1CO | . | -1 | -4 | -9 | .
COc1ccc(S(=O)(=O)N2CCCCC2)cc1NC(=O)C1CC1C (stereo not given) | -4 | -8 | 40* | -9 | .
N#Cc1ccc(NC(=O)Nc2ccc(Oc3ccc(NC(=O)Nc4ccc(C#N)cc4)cc3)cc2)cc1 | 1 | 2 | -8 | -11 | 64*
CCCCN(CC)CCNC(=O)c1cc2c(-c3ccc(Cl)cc3)nn(C)c2s1 | 9 | 0 | 67* | -5 | 2
COc1ccccc1-c1ccc2c(c1)O[C@H](CN(C)CC1CC1)[C@H](C)CN([C@H](C)CO)S2(=O)=O | . | . | 0 | . | 16[16.7 µM]
C[C@@H]1CCCCO[C@H](CN(C)C(=O)Nc2ccc(C(F)(F)F)cc2)[C@H](C)CN([C@H](C)CO)C(=O)c2cc(NC(=O)Cc3ccccc3)ccc2O1 | . | . | -15 | . | 26[16.7 µM]
CCOc1ccc(OCC)c(NC(=O)CN2CCN(c3cc(C)ccc3C)CC2)c1 | -3 | . | . | 12 | 61*
Cc1noc(C)c1C(=O)N(C)C[C@@H]1OCc2ccccc2-c2ccccc2C(=O)N([C@@H](C)CO)C[C@@H]1C | . | -5 | 2 | -9 | 23[16.7 µM]
NC(=O)c1cc([N+](=O)[O-])ccc1NCc1ccc(N)cc1 | 2 | 2 | 3 | 5 | 71*
C[C@@H](NC(=O)C[C@H]1CC[C@H](NS(=O)(=O)c2cccc(F)c2)[C@@H](CO)O1)c1ccccc1 | . | -2 | -3 | 12 | .
CCc1nc2ccccc2c(C(=O)OCC(=O)N2CC(C)OC(C)C2)c1C (stereo not given) | -2 | -1 | 32 | 10 | 64*
C[C@@H]1CN([C@@H](C)CO)C(=O)c2c(c3ccccc3n2C)-c2ccccc2CO[C@@H]1CN(C)CC1CCCCC1 | . | -1 | 2 | -12 | .
CCN(CC)CCNC(=O)c1cc2c(-c3ccc(Cl)cc3)nn(C)c2s1 | -3 | 1 | 15 | -8 | -354
SMILES | PDI turbidity | ERp5 inh | INS-1E GSIS act | FN deposition inh | HIV Env fusion
CCCCCCCCCCn1c2c(c(=N)c3c1CCC3)CCC2 | 1 | . | 339* | 3 | 69*
C[C@@H]1CN([C@@H](C)CO)C(=O)Cc2cc(N(C)C)ccc2O[C@H]1CN(C)Cc1ccccc1 | . | -1 | 1 | . | 22[16.7 µM]
COc1ccc2c3c(n(C)c2c1)[C@H](CO)N(C(=O)CN1CCOCC1)CC31CN(C(=O)Nc2cccc(F)c2)C1 | . | -6 | -12 | . | -7[16.7 µM]
CN1CCN(NC(=O)c2cccc(S(=O)(=O)N3CCCCCC3)c2)CC1 | -1 | 9 | 58* | 2 | -28
CSCCC(NC(=O)c1ccccc1)C(=O)NCCc1ccccc1 (stereo not given) | -2 | -2 | 6 | 5 | 4
C[C@H]1CCCCO[C@@H](CN(C)C(=O)C2CCCCC2)[C@@H](C)CN([C@@H](C)CO)C(=O)c2cc(NC(=O)c3ccccc3)ccc2O1 | . | 10 | -21 | . | -82[16.7 µM]
C[C@@H]1CN([C@H](C)CO)C(=O)c2cc(NC(=O)Nc3ccc4c(c3)OCO4)ccc2O[C@H]1CN(C)Cc1ccc2c(c1)OCO2 | . | -1 | -17 | . | -4[16.7 µM]
Cc1cccn2c(=O)nc(SCC(=O)Nc3cccc4ccccc34)nc12 | -4 | 1 | 14 | 0 | 88*
C[C@H](CO)N1C[C@H](C)[C@H](CN(C)S(=O)(=O)c2cccs2)Oc2ccc(NC(=O)Cc3cn(C)c4ccccc34)cc2CC1=O | . | 6 | -4 | 1 | 96*[16.7 µM]
O=C(C[C@H]1CC[C@@H](NC(=O)NC2CCCCC2)[C@H](CO)O1)NCc1ccc(Cl)cc1 | . | 0 | . | 4 | 6[16.7 µM]
CCOC(=O)C1=C(C)N(c2ccccc2)C(=O)/C1=C\c1cccs1 | -2 | . | 88* | . | -89
COc1ccc(Cn2nnnc2C(c2cc3cccc(C)c3[nH]c2=O)N2CCOCC2)cc1 (stereo not given) | 2 | . | 13 | -10 | 86*
N#C[C@H]1[C@@H](c2ccccc2)[C@@H](CO)N1C(=O)C1CCCC1 | . | -2 | 13 | -5 | .
C=CCNc1nc(Nc2ccc(OC)cc2)nc(OC)n1 | 5 | . | 9 | . | -59
CCn1c(SCC(=O)NCC2CCCO2)nc2c([nH]c3ccccc32)c1=O (stereo not given) | 2 | -4 | 6 | -5 | 24
CNC(=O)C(=O)NCC1OCCCN1S(=O)(=O)c1ccc(F)cc1C (stereo not given) | 4 | -17 | 44* | 11 | -3
C[C@H](CO)N1C[C@H](C)[C@@H](CN(C)C)Oc2cc(C#Cc3ccccc3F)ccc2S1(=O)=O | . | -7 | 9 | 7 | 24[16.7 µM]
COc1ccccc1CC1(C)C(=O)Nc2ccc(S(=O)(=O)NC3CCCCC3)cc21 (stereo not given) | 2 | -7 | -20 | 5 | 56*
Cc1cccc(CN2CCSCCS2(=O)=O)c1 | . | -8 | 17 | -5 | 61*
